The text below walks through data of ChEMBL document CHEMBL4145560, “Conformationally Constrained Cinnolinone Nucleoside Analogues as Siderophore Biosynthesis Inhibitors for Tuberculosis” (ACS Med Chem Lett, 2018).

Calls of active or inactive are those of the source. The rule behind the calls is not given here.

For series [1], the system named is Mycobacterium tuberculosis. The experiment in a line: Antimycobacterial activity against Mycobacterium tuberculosis H37Rv in glycerol alanine salts medium without ferric ammonium citrate at pH 6.6 after 10 to 14 days by broth microdilution method. Type of series: functional. In outline:
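M. tuberculosis H37Rv grown in glycerol-alanine-salts medium at pH 6.6, with no ferric ammonium citrate or other added iron. MIC taken as the concentration inhibiting 99% of growth.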

For series [2], the system named is Mycobacterium tuberculosis. The experiment in a line: Antimycobacterial activity against Mycobacterium tuberculosis H37Rv in glycerol alanine salts medium without ferric ammonium citrate at pH 6.6 after 10 to 14 days in presence of 12.5 uM salicylate by broth microdilution method. Type of series: functional. In short, it runs like this:
(§1)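 MIC against M. tuberculosis in iron-deficient GAST medium supplemented with salicylate at 0, 0.2, 0.78, 3.1 or 12.5 μM. Salicylate was added to the growth medium to test antagonism of whole-cell activity.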
(Broth dilution looks for growth in wells or tubes with falling amounts of substance.)

For series [3], the system named is Mycobacterium tuberculosis. The experiment in a line: Antimycobacterial activity against Mycobacterium tuberculosis H37Rv in glycerol alanine salts medium without ferric ammonium citrate at pH 6.6 after 10 to 14 days in presence of 0.2 to 3.1 uM salicylate by broth microdilution method. Type of series: functional, organism-based. In short, it runs like this: as §1

Series [4] in a line: Cytotoxicity against human HepG2 cells assessed as reduction in cell viability. Type of series: cell-based. In outline:
(§2)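 Viability of mammalian Vero and HepG2 cell lines tested up to a highest concentration of 200 μM.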

Series [5] in a line: Cytotoxicity against African green monkey Vero cells assessed as reduction in cell viability. Type of series: cell-based. The note with it: chlorocebus sabaeus. In outline: as §2
Series [6] addresses T1, Salicyl-AMP ligase / salicyl-S-ArCP synthetase (Mycobacterium tuberculosis, UniProt P71716).
T1 sequence (P71716 whole entry): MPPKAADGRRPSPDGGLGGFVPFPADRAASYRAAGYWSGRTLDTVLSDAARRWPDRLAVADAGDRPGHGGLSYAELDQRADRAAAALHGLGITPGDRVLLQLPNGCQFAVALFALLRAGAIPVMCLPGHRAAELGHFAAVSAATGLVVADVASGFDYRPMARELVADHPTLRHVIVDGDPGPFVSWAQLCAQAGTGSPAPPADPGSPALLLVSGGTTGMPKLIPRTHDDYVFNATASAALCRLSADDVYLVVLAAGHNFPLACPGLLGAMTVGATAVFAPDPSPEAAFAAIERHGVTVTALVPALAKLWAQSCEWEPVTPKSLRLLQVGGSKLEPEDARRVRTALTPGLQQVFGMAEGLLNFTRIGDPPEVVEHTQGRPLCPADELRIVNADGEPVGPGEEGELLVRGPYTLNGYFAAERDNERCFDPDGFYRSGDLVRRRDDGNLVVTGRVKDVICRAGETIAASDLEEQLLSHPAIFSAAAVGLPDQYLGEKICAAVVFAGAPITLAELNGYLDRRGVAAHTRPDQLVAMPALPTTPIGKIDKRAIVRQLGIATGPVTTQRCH
The experiment in a line: Inhibition of Mycobacterium tuberculosis recombinant salicylate ligase MbtA expressed in Escherichia coli using salicylic acid as substrate after 20 mins by [32P]PPi-ATP exchange based scintillation counting analysis. The note with it: read-out: Ki(app). In outline:
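Recombinant MbtA (7 nM) in a [32P]PPi-ATP exchange assay under initial-velocity conditions at pH 8.0. Substrates were 10 mM ATP, 250 μM salicylic acid and 1 mM PPi. Concentration–response data were fitted to the Morrison tight-binding equation to give apparent Ki.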

Series [7] is described as follows: AUC (0 to 8 hrs) in Sprague-Dawley rat at 2.5 mg/kg, iv administered as single dose via bolus injection by LC-MS/MS method. Type of series: ADME, organism-based. More on the design: time < 8 hr, dose 2.5 mg/kg, route intravenous. The note with it: in vivo. In outline:
(§3)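 Female Sprague–Dawley rats (n = 3), single i.v. dose 2.5 mg/kg. Plasma concentrations at several time points by LC–MS/MS. AUC taken over 0–8 h. Clearance, volume of distribution and half-life derived from the i.v. curve, with elimination monoexponential. Reported as mean ± SD.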

Series [8] is described as follows: AUC (0 to 8 hrs) in Sprague-Dawley rat at 25 mg/kg, po administered as single dose via gavage by LC-MS/MS method. Type of series: ADME, organism-based. More on the design: time < 8 hr, dose 25 mg/kg, route oral. The note with it: in vivo. In short, it runs like this: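 Female Sprague–Dawley rats (n = 3), single oral dose 25 mg/kg. Plasma levels at time points measured by LC–MS/MS. AUC over 0–8 h, reported as mean ± SD.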

Series [9] is described as follows: Volume of distribution at steady state in Sprague-Dawley rat at 2.5 mg/kg, iv administered as single dose via bolus injection by LC-MS/MS method. Type of series: ADME, organism-based. The note with it: in vivo, read-out: Vdss. In short, it runs like this: as §3
Series [10] is described as follows: Elimination half life in Sprague-Dawley rat at 2.5 mg/kg, iv administered as single dose via bolus injection by LC-MS/MS method. The note with it: in vivo, read-out: beta t1/2. Type of series: ADME, organism-based. In outline:
as §3

In series [11] the target is T2, Salicyl-AMP ligase / salicyl-S-ArCP synthetase (Mycobacterium tuberculosis) (UniProt P71716).
T2 sequence (whole entry): T1 sequence (P71716 whole entry)
The experiment in a line: Inhibition of salicylate ligase MbtA in Mycobacterium tuberculosis H37Rv in iron-free GAST medium assessed as reduction in water-soluble carboxymycobactin production at pH 7.4 at 5 times MIC after 27 to 70 hrs by LC-MS/MS method relative to control. In short, it runs like this:
(§4)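 M. tuberculosis grown in iron-deficient GAST medium from an initial OD650 of 0.2, with or without inhibitor at 5 × MIC, for 27 and 70 h. Mycobactin-T (cell-wall associated) and carboxymycobactin (secreted plus cell-wall associated) quantified by LC–MS/MS in MRM mode against synthetic standards. Values normalized to cell density.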

For series [12], the target named is T2, Salicyl-AMP ligase / salicyl-S-ArCP synthetase (Mycobacterium tuberculosis). Briefly: Inhibition of salicylate ligase MbtA in Mycobacterium tuberculosis H37Rv in iron-free GAST medium assessed as reduction in cell-wall associated lipophilic mycobactin-T production at pH 7.4 at 5 times MIC after 70 hrs by LC-MS/MS method relative to control. In outline: as §4

Series [13] can be described thus: Oral bioavailability in Sprague-Dawley rat at 25 mg/kg administered as single dose via gavage by LC-MS/MS method. Type of series: ADME, organism-based. The following applies: in vivo. In outline: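 Oral bioavailability (F) in female Sprague–Dawley rats (n = 3), calculated by comparing AUC0–8h after a single 25 mg/kg p.o. dose with AUC0–8h after a 2.5 mg/kg i.v. dose. Plasma levels measured by LC–MS/MS.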

Series [14] deals with T2, Salicyl-AMP ligase / salicyl-S-ArCP synthetase (Mycobacterium tuberculosis). Briefly: Inhibition of salicylate ligase MbtA in Mycobacterium tuberculosis H37Rv in iron-free GAST medium assessed as reduction in cell-wall associated lipophilic mycobactin-T production at pH 7.4 at 5 times MIC after 27 hrs by LC-MS/MS method relative to control. In outline: as §4
Series [15] can be described thus: Clearance in Sprague-Dawley rat at 2.5 mg/kg, iv administered as single dose via bolus injection by LC-MS/MS method. Type of series: ADME, organism-based. The following applies: in vivo. In short, it runs like this:
as §3

The subject of series [16] is Mycobacterium tuberculosis. Briefly: Antimycobacterial activity against wild type Mycobacterium tuberculosis in iron-free GAST medium at 0.04 to 10 uM after 8 days by two fold serial dilution method. Type of series: functional, organism-based.

A word on the MIC99: it is an inhibitory concentration at the 99% level, which refers to growth in some studies and to a panel of isolates in others. A word on the MIC: it is the least concentration at which growth counts as inhibited. The CC50 is the concentration at which the toxic effect on the cells reaches its halfway point. On to `Nc1ncnc2c1ncn2[C@@H]1O[C@H](CNS(=O)(=O)c2n[nH]c3ccccc3c2=O)[C@@H](O)[C@H]1O`, for which, in [1], the MIC99 was 4.7 µM. In addition, the MIC in [2] was at least 50 µM. Also, in [3], the outcome was inactive. Also, the CC50 in [4] and in [5] was above 200 µM throughout. The Ki in series [6] was found to be 0.0144 µM.
Turning to `Nc1ncnc2c1ncn2[C@@H]1O[C@H](CNS(=O)(=O)c2n[nH]c3cc(F)c(F)cc3c2=O)[C@@H](O)[C@H]1O`, in [1], the MIC99 came to 3.1 µM. In series [2], the MIC was at least 50 µM. For the same molecule, the outcome in series [3] was inactive. Further, the CC50 in [4] and in [5] was above 200 µM throughout. In addition, in [6], the Ki turned out to be 0.014 µM.
`Nc1ncnc2c1ncn2[C@@H]1O[C@H](CNS(=O)(=O)c2n[nH]c3ccc(F)cc3c2=O)[C@@H](O)[C@H]1O`: the MIC99 in [1] turned out to be 4.7 µM. For the same molecule, the minimum inhibitory concentration (MIC) in series [2] was at least 50 µM. In addition, in [3], the outcome was inactive. Besides, the CC50 in series [4] and in [5] was above 200 µM in each case. Further, in [6], the Ki was determined as 0.0209 µM.
What is called AUC(0-t) is exposure summed from dosing to a finite time, without extrapolation to infinity. By bioavailability is commonly meant dose-corrected exposure relative to a reference, in per cent. The clearance is the rate of elimination divided by the concentration. In the case of `CCN(CC)CC.Nc1ncnc2c1ncn2[C@@H]1O[C@H](CNS(=O)(=O)c2n[nH]c3cc(F)ccc3c2=O)[C@@H](O)[C@H]1O`, the MIC99 in series [1] turned out to be 2.3 µM. In addition, in series [2], the minimal inhibitory concentration (MIC) was at least 50 µM. The values for the exposure AUC(0-t) at 8 h in series [7] and in series [8] were 4630 ng·h/mL and 967 ng·h/mL, respectively. In series [9], the Vd turned out to be 0.57 L/kg. In addition, the outcome in [3] was inactive. Moreover, the 50% cytotoxic concentration (CC50) in series [4] and in series [5] was above 200 µM each time. In addition, in series [6], the Ki stood at 0.0116 µM. For the same molecule, the half-life in series [10] is 40 min. The values for the fold change (FC) in series [11], in series [12] and in series [14] were 1.5, 5 and above 2, respectively. In [13], this molecule displayed a bioavailability of 2.1%. For the same molecule, the clearance in series [15] was found to be 8.9 mL/min/kg.
Regarding `Nc1ncnc2c1ncn2[C@@H]1O[C@H](COS(=O)(=O)NC(=O)c2ccccc2O)[C@@H](O)[C@H]1O`, in series [2], the MIC is at least 50 µM. The AUC(0-t) at 8 h in [7] is 8650 ng·h/mL; in series [8], 1100 ng·h/mL. The Vd in [9] amounted to 0.079 L/kg. Besides, in series [10], the half-life came to 11 min. This molecule also displayed a bioavailability in series [13] below 1%. Further, in series [16], the outcome was Active. In [15], the clearance is 4.9 mL/min/kg.
In the case of `Nc1ncnc2c1ncn2[C@@H]1O[C@H](CNS(=O)(=O)c2noc3ccccc3c2=O)[C@@H](O)[C@H]1O`, the MIC99 in series [1] is above 50 µM. For the same molecule, the CC50 in series [4] and in [5] was above 200 µM in each case. For the same molecule, in series [6], the Ki is above 50 µM.
Turning to `Nc1ncnc2c1ncn2[C@@H]1O[C@H](CNS(=O)(=O)c2c[nH]c3ccccc3c2=O)[C@@H](O)[C@H]1O`, in series [1], the MIC99 is above 50 µM. The 50% cytotoxic concentration (CC50) in series [4] and in series [5] was above 200 µM in each case. Also, the Ki in series [6] worked out at 0.12 µM.
